Assay results published in paper PMC4739608 (The Journal of Cell Biology, 2016).

Experiments:
HFF cells [1] = assay: Immunofluorescence of IACs in HFF cells; format: cell-based, human; conditions: HFFs prespread on FN, 3 µM FAK [i] or 10 µM PF228, 1 h
Summary of the method: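 Cells were grown on FN-coated (10 µg/ml) coverslips or glass-bottom dishes. HFFs were spread on FN for 1 h before inhibitor or DMSO was added. Cells were fixed in 4% paraformaldehyde for 7 min, then permeabilized with 0.5% Triton X-100 for 10 min. Primary antibodies were applied for 1 h and secondaries for 30 min, in 2% BSA at RT. Stained areas >10 pixels were normalized to total cell area, with count and size per cell.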

NIH3T3 cells = assay: Immunofluorescence of IACs in NIH3T3 cells; format: cell-based, mouse; conditions: NIH3T3 on FN, 3 µM FAK [i] or 10 µM PF228, 1 h
HFF cells [2] = assay: Crystal violet proliferation assay; format: cell-based, human; conditions: up to 4 d, total cell number by crystal violet
[3] = system: consensus adhesome proteins; conditions: three other studies; ref Horton et al., 2015b; cited from earlier work

## CS(=O)(=O)c1cccc(CNc2nc(Nc3ccc4c(c3)CCC(=O)N4)ncc2C(F)(F)F)c1 [PF228]
HFF cells [1]
  FAK^Y397 levels by immunofluorescence: significantly reduced
  area and numbers of vinculin- or paxillin-containing IACs, and the actin cytoskeleton: unaffected
NIH3T3 cells
  FAK^Y397 levels by immunofluorescence: reduction of FAK^Y397 levels
  vinculin- or paxillin-containing IACs: did not affect

## CN1CCN(CCOc2cc(OC3CCOCC3)c3c(Nc4c(Cl)ccc5c4OCO5)ncnc3c2)CC1 [Src [i], N-(5-chloro-1,3-benzodioxol-4-yl)-7-[2-(4-methylpiperazin-1-yl)ethoxy]-5-(tetrahydro-2H-pyran-4-yloxy)quinazolin-4-amine]
HFF cells [2]
  inhibition of proliferation relative to DMSO: 30%

## Cc1ccc2c(c1)C(=O)C1(O)CCN(c3ccccc3)C1=N2 (stereo not drawn) [blebbistatin]
[3]
  consensus adhesome proteins, mean fold decrease upon blebbistatin treatment: 2.1 fold
